Screens (PubChem)
CHRM5 PAM: positive allosteric modulators of human muscarinic M5 receptor; P08912; activation, % at 3 µM; CHO-K1 hM5, Fluo-8 calcium, ACh EC20 PAM; 0% = ACh EC20, 100% = ACh EC100; actives 0.3% (n = 360,000);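 active means activation above the run cutoff, the mean activation of all test compounds plus 3 SD, cut at about 18% in these data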
Target sequence (P08912 whole entry, looked up): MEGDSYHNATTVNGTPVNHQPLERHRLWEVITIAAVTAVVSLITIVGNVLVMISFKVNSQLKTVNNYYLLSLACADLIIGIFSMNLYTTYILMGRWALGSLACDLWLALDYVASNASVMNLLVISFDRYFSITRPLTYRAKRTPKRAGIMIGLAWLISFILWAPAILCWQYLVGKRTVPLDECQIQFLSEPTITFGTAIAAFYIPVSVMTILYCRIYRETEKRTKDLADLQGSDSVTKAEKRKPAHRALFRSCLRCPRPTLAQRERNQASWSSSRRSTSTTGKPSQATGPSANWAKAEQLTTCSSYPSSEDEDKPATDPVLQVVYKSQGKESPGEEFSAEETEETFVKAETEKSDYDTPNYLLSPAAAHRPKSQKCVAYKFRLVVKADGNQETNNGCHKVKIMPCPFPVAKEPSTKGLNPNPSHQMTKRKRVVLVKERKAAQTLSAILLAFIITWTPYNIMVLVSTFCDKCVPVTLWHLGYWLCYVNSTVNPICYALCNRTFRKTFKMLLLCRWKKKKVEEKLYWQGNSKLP
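Test system: CHO-K1 hM5 cells / Doses: single-point, 3 µM nominal / Times: Post-acetylcholine fluorescence recording 140 s / Technique: Fluo-8 calcium fluorescence / Measure: Max/basal fluorescence ratio as % of EC20–EC100 ACh window / Benchmarks: low control EC20 acetylcholine (0%), high control EC100 acetylcholine (100%) / Replicates: one well per compound, no replicates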
M4 ag: CHRM4 agonism in calcium assay; activation, % at 3 µM; AID 624127; P08173; actives 0.14% (n = 360,000); CHO-K1 hM4/Gqi5, Fluo-8 calcium fluorescence; vehicle 0%, full acetylcholine response 100%;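 active means activation above the run mean over all test wells plus 3 SD, cut at about 32% in these data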;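 further: peak over basal fluorescence ratio per well then scaled between controls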
CHRM5 antagonist: blocks acetylcholine activation of human M5 receptor | actives 0.59% (n = 360,000) | CHO-hM5 cells, Fluo-8 calcium fluorescence, ACh EC80 | inhibition, % at 3 µM | AID 624040;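 active means inhibition above a per-plate cutoff, the mean of that plate's test compounds plus 3 SD, cut at about 27% in these data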
CHRM5 agonist: agonists of human muscarinic M5 receptor (CHRM5). P08912. CHO-K1 hM5 cells, Fluo-8 calcium fluorescence; 0% DMSO wells, 100% maximal acetylcholine response. activation, % at 3 µM. actives 0.19% (n = 360,000);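 active means activation above the run's mean over test compounds plus 3 SD, cut at about 23% in these data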;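 further: signal is peak over basal fluorescence ratio across the kinetic read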
CHRM4 antagonist: CHRM4 antagonism in calcium assay | P08173 | CHO-hM4 cells, ACh EC80, Fluo-8 calcium fluorescence | inhibition, % at 3 µM | actives 0.73% (n = 360,000);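 active means inhibition above its plate's cutoff, the mean inhibition of sample wells plus 3 SD, cut at about 27% in these data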
CHRM4 PAM: potentiates acetylcholine response at human M4 receptor; P08173; CHO-K1 hM4/Gqi5, Fluo-8 calcium fluorescence, ACh EC20; 0% = ACh EC20, 100% = maximal ACh; activation, % at 3 µM; actives 0.4% (n = 360,000); AID 624126;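 active means activation above its plate's cutoff, the mean activation of sample wells plus 3 SD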
Each line names hits and unclear results; the compound was inactive in the other large screens. Only some compounds are listed: those with a hit (about 1.8% of all), similar ones and a draw of the others.

Cn1cc(C(CO)Cc2ccccc2)c2ccccc21 (centres undefined)	none
Cn1c(SCc2c(Cl)cccc2Cl)nnc1-c1ccc2nonc2c1	CHRM4 PAM 26.3
Cc1ccccc1CS(=O)(=O)c1ncc(Cl)c(C(=O)Nc2ccc(F)cc2)n1	CHRM4 antagonist 29
O=C(CN1CCOCC1)Nc1ccccc1-c1ccccc1	none
O=C(CN1CCC(NC(=O)Nc2ccccc2-c2ccccc2)CC1)NCc1ccco1	CHRM5 antagonist 60.7
Cc1ccc(OCC(=O)NNC(=O)c2cccnc2)cc1C	none
N#C/C(=C\c1ccc(N2CCCCC2)o1)C(=O)Nc1cccc(Br)c1	M4 ag 46.8, CHRM5 antagonist 58.8, CHRM5 agonist 60.2, CHRM4 antagonist 32.2
Cc1ccc(S(=O)(=O)NCC(=O)NCC(=O)N(C)Cc2ccc3ccccc3c2)cc1C	none
CC(=O)c1ccc(S(=O)(=O)Nc2ccc(C(=O)NCC(c3cccs3)N3CCOCC3)cc2)cc1 (centres undefined)	none
COc1ccc(-c2ccc3c(c2)C2CC3CCN2C(=O)C2CCCCC2)cc1 (centres undefined)	none
COc1ccc(-c2ccc(C(=O)Nc3cccc(F)c3)c3occc23)c(C)c1	none
COc1ccc(NS(=O)(=O)c2ccc(O)c(NC(=O)c3ccc(S(=O)(=O)N4CCCC4)cc3)c2)cc1	none
O=C(CC1CCCCC1)NCc1ccccc1Cl	none
Cc1nnc(SCC(=O)c2cc(C)n(-c3ccc4c(c3)OCO4)c2C)s1	CHRM5 antagonist 27.4
C=CC[C@@H](CC(=O)N[C@@H](CO)Cc1ccccc1)C(=O)N[C@H](C)COC(=O)[C@@H](CC=C)Cc1ccc(F)cc1	CHRM4 PAM 26.0
CN1CCN(C2=Cc3ccc(Cl)cc3Sc3ccc(F)cc32)CC1	none
O=C(NCc1ccccc1)c1ccc(CN2CCOCC2)cc1	none
Cn1c(=O)c2sccc2n2c(CCCC(=O)NCc3ccco3)nnc12	none
CCCCN(C(=O)c1ccc(-c2ccc(Cl)cc2)o1)c1c(N)n(CCC)c(=O)[nH]c1=O	none
CN1C[C@@H]2C(c3ccccc3)C3(c4cccnc4)CC2(C3)[C@H]1c1ccccc1 (some centres undefined)	CHRM5 antagonist 31.1, CHRM4 antagonist 56.7
O=C(Nc1cc(S(=O)(=O)N2CCOCC2)ccc1O)c1ccc(NS(=O)(=O)c2ccc(Cl)s2)cc1	none
O=C(O)CCSc1ccccn1	none
CN(C(=O)CSc1nc2[nH]ncc2c(=O)[nH]1)c1ccccc1	CHRM4 PAM 18.5
Cc1cc(NC(=O)CSCC(=O)Nc2nc3ccccc3s2)no1	none
O=C(NC1CCCN(c2ccc(C(F)(F)F)cn2)C1)c1ccnc(Cl)c1 (centres undefined)	CHRM4 PAM 20
COC(=O)C[C@@H]1CC[C@H](NC(=O)c2ccc3c(c2)OCO3)[C@@H](CO)O1	none
CCc1c(-c2ccccc2F)ncn1Cc1cccc(-c2ccccc2)c1	none
CSc1ccc(CN2CCC(Oc3ccc(C(=O)N4CCCC4)cc3)CC2)cc1	CHRM4 antagonist 29.3
COc1cccc2c1C(=O)c1c(O)c3c(c(O)c1C2=O)CC(O)(C(=O)CO)CC3OC1CC(N(C)C)C(O)C(C)O1 (centres undefined)	CHRM5 antagonist 35.0, CHRM5 agonist 55.5
CC(C)c1nnc(NC(=O)CS(=O)(=O)c2ccccc2)s1	none
Cc1cc(C)nc(-n2nc(C)c(Sc3ccc(F)cc3)c2N)n1	CHRM4 PAM 22.6
Cc1sc2ncnc(NCc3ccccc3)c2c1C	CHRM5 antagonist 29.0
CCCOc1ccc2c(c1)C(=NN=C(N)N)c1cc(OCCC)ccc1-2	CHRM4 PAM 28.4
CC(C)Cn1c(N)c(C(=O)COC(=O)CCc2nc3ccccc3c(=O)[nH]2)c(=O)n(C)c1=O	none
COc1ccc(CN(C)C(=O)c2cccc(Oc3ccccc3)c2)c(OC)c1OC	CHRM5 antagonist 30
COc1ccccc1-n1cnnc1SC(C)C(=O)NCC1CCCO1 (centres undefined)	none
O=c1/c(=C\c2ccc(O)cc2)sc2nc(-c3ccccc3)c(-c3ccccc3)n12	none
CC(S(=O)(=O)c1ccccc1)S(=O)(=O)c1ccccc1	none
COc1cccc(CNC(=O)c2cccc(NC(=O)C3=C(C)OCCS3)c2)c1	none
CCn1c(NCc2ccccn2)nc2c1c(=O)n(C)c(=O)n2C	CHRM4 PAM 40.4
Cc1ccc(OCCC(=O)OCC(=O)c2c(N)n(CC(C)C)c(=O)n(C)c2=O)cc1	none
COc1ccc(-c2csc(NC(=O)c3ccoc3C)n2)cc1	none
C=CCC(O)(CCN1CCCCC1)c1ccccc1 (centres undefined)	CHRM5 antagonist 45.8, CHRM4 antagonist 32.8
CC(=O)Oc1ccccc1N1C(=O)c2ccc(C(=O)O)cc2C1=O	CHRM4 antagonist 31
Cc1ccccc1S(=O)(=O)Cc1ccc(C(=O)N2CCN(c3cccc(C)c3C)CC2)o1	CHRM4 antagonist 34.2
CC(=O)c1sc(Nc2ccccc2)nc1C	none
O=C(Nc1ccc([N+](=O)[O-])cc1)Nc1nc(-c2ccc(Cl)s2)cs1	CHRM5 antagonist 31.0
COC(=O)c1cc(S(=O)(=O)N(C)C2CCCCC2)c[nH]1	none
COc1ccc(C2CC(=O)C(C=NCCO)=C(O)C2)cc1 (centres undefined)	CHRM5 PAM 19
Cc1ccccc1S(=O)(=O)NC(=O)C1(C)CCN1C(=O)C/C=C/c1ccccc1 (centres undefined)	CHRM4 antagonist 85.0
COc1cc(CNCCO)ccc1OCCc1ccccc1	CHRM4 antagonist 29, CHRM4 PAM 20
O=C(NCc1ccc(F)c(F)c1)c1cccc2c(-c3cccnc3)coc12	none
CCN1/C(=C/c2cc[n+](CCCS(=O)(=O)[O-])c3ccccc23)Sc2ccccc21	none
CCC(OC(=O)c1ccco1)C(=O)NCc1ccc(C)cc1 (centres undefined)	none
COC(=O)Cn1c(O)c(N=NC(=O)CNC(=O)c2ccc3c(c2)OCCO3)c2ccccc21	none
CC(=O)c1c(C)[nH]c(C)c1C(C)=O	CHRM5 PAM 27, CHRM4 PAM 32
O=C(Nc1ccccc1OC(F)F)c1ccc(F)cc1	CHRM5 PAM 24.2
CC(O)(C#CCN1CCCCC1)c1ccccc1 (centres undefined)	none
Fc1ccc(C2N(c3ccccc3)C(=S)N3CCCN23)cc1 (centres undefined)	none
CC(C)C(O)(CC#CCN1CCCC1)c1ccccc1 (centres undefined)	CHRM5 antagonist 42, CHRM4 antagonist 49
COc1ccc(CC(=O)NCC(=O)N/N=C(/C)c2ccco2)cc1	none
O=C(O)CSCC(=O)NCc1ccc(Cl)cc1	CHRM4 PAM 28
